Measured values taken from ChEMBL document CHEMBL4038303, “Simultaneous Drug Targeting of the Promoter MYC G-Quadruplex and BCL2 i-Motif in Diffuse Large B-Cell Lymphoma Delays Tumor Growth” (J Med Chem, 2017).
Active and inactive are the calls of the source. No cut-off for these calls is given here.

Experiments:
Mus musculus [1] = experiment: Toxicity in scid mouse xenografted with human U2932 cells assessed as change in body weight at 2.5 to 5 mg/kg, ip administered for 5 consecutive days in presence of CPA; format: organism-based; conditions: in vivo
Procedure, shortened: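 SCID mice aged 6−8 weeks with serum Ig ≤20 μg/mL received U2932 cells (10 × 10^6 in 100 μL saline) subcutaneously in the left flank. Mice were pair-matched by tumor volume. Compound at 2.5 or 5 mg/kg with 50 mg/kg cyclophosphamide was given ip daily for 5 days. Controls received the diluents. Grubbs' test was used to exclude outliers.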

Homo sapiens [2] = species: Homo sapiens; experiment: Binding affinity to c-myc G-quadruplex DNA in BCL2 translocation-positive human SUDHL4 cells assessed as downregulation of MYC mRNA levels after 24 hrs by qPCR method
Procedure, shortened: (§1)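 DLBCL lines grown in RPMI with 10% FBS (SUDHL4 15% FBS) and penicillin/streptomycin. Cells exposed for 24 h to rising concentrations up to 3 μM; DMSO as vehicle control. Total RNA isolated, target mRNA measured by TaqMan real-time qPCR, normalized to TBP and expressed relative to untreated cells; triplicate experiments, two-tailed t test.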

U2932 [3] = experiment: Potentiation of CPA-induced antitumor activity against human U2932 cells xenografted in SCID mouse assessed as reduction in tumor burden AUC at 5 to 7.5 mg/kg, ip for 5 days cotreated with 10 mg/kg NSC-59276 measured on day 9 to 15 post first treatment; format: functional, organism-based
Procedure, shortened: (§2)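 U2932 DLBCL cells (10 × 10^6 in 100 μL sterile saline, viability >91%) injected subcutaneously into left flank of SCID mice (6−8 weeks, immunoglobulin ≤20 μg/mL). Mice pair-matched by tumor volume. Drugs given ip daily for 5 days, CPA 30 mg/kg; controls received all diluents. Tumor volume = a2 × b/2 (a smallest, b largest diameter); n = 5−8; Grubbs' test for outliers.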

Mus musculus [4] = experiment: Toxicity in scid mouse xenografted with human U2932 cells assessed as change in body weight at 5 to 7.5 mg/kg, ip administered for 5 consecutive days in presence of CPA; format: organism-based; conditions: in vivo
Procedure, shortened: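 In the follow-up U2932 subcutaneous xenograft study in SCID mice (pair-matched by tumor volume, n = 5−8), compound at 5 or 7.5 mg/kg was given ip daily for 5 days with 30 mg/kg cyclophosphamide and 10 mg/kg BCL2 i-motif ligand. Diluent was given in place of any absent agent. Body weight and survival were followed.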

Homo sapiens [5] = species: Homo sapiens; experiment: Binding affinity to c-myc G-quadruplex DNA in BCL2 and MYC translocation-positive human VAL cells assessed as downregulation of MYC protein levels up to 3 uM after 24 hrs by Western blot analysis
Procedure, shortened: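 Cell lines treated 24 h with compound up to 3 μM, with untreated and DMSO-treated controls. Lysates (20 μg total protein) probed by Western blot for BCL2 or MYC with antibodies at 1:1000; actin as loading control. Blots representative of triplicate experiments.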

Mus musculus [6] = experiment: Toxicity in SCID mouse xenografted with human U2932 cells assessed as survival at 7.5 mg/kg, ip administered for 5 consecutive days in presence of CPA; format: organism-based; conditions: in vivo
Procedure, shortened: (§3)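 SCID mice (6−8 weeks, female or male, serum immunoglobulin ≤20 μg/mL by ELISA) implanted subcutaneously in left flank with 10 × 10^6 U2932 cells in 100 μL saline; pair-matched by tumor volume; dosed ip daily for 5 days; controls received all compound diluents; tumor volume a2 × b/2; outliers by Grubbs' test; two-tailed t test with Šidák–Bonferroni correction.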

Mus musculus [7] = experiment: Toxicity in scid mouse xenografted with human U2932 cells assessed as change in body weight at 10 mg/kg, ip administered for 5 consecutive days cotreated with NSC-59276 and CPA; format: organism-based; conditions: in vivo; procedure, shortened: as §3
Mus musculus [8] = experiment: Effect on BCL2 mRNA level in SCID mouse xenografted with human U2932 cells at 2.5 to 5 mg/kg, ip administered for 5 consecutive days cotreated with CPA by qPCR method; format: functional, organism-based
Procedure, shortened: (§4)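 Tumors from U2932 xenograft SCID mice given ip treatment daily for 5 days were harvested. Total RNA was taken from the same tumor preparations used for protein lysates, and MYC or BCL2 mRNA was quantified by TaqMan qPCR normalized to TBP. Comparisons were made with diluent-treated mice or CPA-only mice.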

Homo sapiens [9] = species: Homo sapiens; experiment: Binding affinity to BLC2 i-motif promoter DNA in MYC translocation-positive and BCL2 amplification-positive human U2932 cells assessed as downregulation of BLC2 mRNA levels up to 3 uM after 24 hrs by qPCR method; procedure, shortened: as §1
Homo sapiens [10] = species: Homo sapiens; experiment: Binding affinity to c-myc G-quadruplex DNA in human VAL cells assessed as downregulation of MYC mRNA levels at 0.25 to 3 uM after 6 hrs by qPCR method; format: cell-based
Mus musculus [11] = experiment: Reduction in Myc mRNA level in SCID mouse xenografted with human U2932 cells at 2.5 to 5 mg/kg, ip administered for 5 consecutive days cotreated with CPA by qPCR method; format: functional, organism-based; procedure, shortened: as §4
Homo sapiens [12] = species: Homo sapiens; experiment: Binding affinity to c-myc G-quadruplex DNA in MYC translocation-positive and BCL2 amplification-positive human U2932 cells assessed as downregulation of MYC mRNA levels after 24 hrs by qPCR method; procedure, shortened: as §1
Homo sapiens [13] = species: Homo sapiens; experiment: Stabilization of c-myc G-quadruplex DNA in BCL2 translocation-positive human SUDHL4 cells assessed as potentiation of CPA-induced apoptosis by measuring increase in caspase-3 activity at 3 uM after 24 hrs in presence of NSC-59276 by AFC based fluorescence assay (reference value: 30%)
Homo sapiens [14] = species: Homo sapiens; experiment: Binding affinity to c-myc G-quadruplex DNA in BCL2 and MYC translocation-positive human VAL cells assessed as downregulation of MYC mRNA levels at 3 uM after 24 hrs by qPCR method; procedure, shortened: as §1
HT = experiment: Down regulation of BLC2 mRNA level in human HT cells up to 3 uM after 24 hrs by qPCR method; format: functional, cell-based; procedure, shortened: as §1
Homo sapiens [15] = species: Homo sapiens; experiment: Stabilization of c-myc G-quadruplex DNA in MYC translocation-positive and BCL2 amplification-positive human U2932 cells assessed as potentiation of CPA-induced apoptosis by measuring increase in caspase-3 activity at 3 uM after 24 hrs in presence of NSC-59276 by AFC based fluorescence assay (reference value: 30%)
Homo sapiens [16] = species: Homo sapiens; experiment: Binding affinity to c-myc G-quadruplex DNA in MYC translocation-positive and BCL2 amplification-positive human U2932 cells assessed as downregulation of MYC mRNA levels at 0.25 to 3 uM after 6 hrs by qPCR method
Homo sapiens [17] = species: Homo sapiens; experiment: Binding affinity to c-myc G-quadruplex DNA in human HT cells assessed as downregulation of MYC mRNA levels at 3 uM after 24 hrs by qPCR method; format: cell-based; procedure, shortened: as §1
U2932 [18] = experiment: Potentiation of CPA-induced antitumor activity against human U2932 cells xenografted in SCID mouse assessed as tumor growth inhibition at 7.5 mg/kg, ip for 5 days cotreated with 10 mg/kg NSC-59276 measured on day 9 post first treatment (reference value: 50%); format: functional; procedure, shortened: as §2
Homo sapiens [19] = species: Homo sapiens; experiment: Binding affinity to c-myc G-quadruplex DNA in human HT cells assessed as downregulation of MYC mRNA levels at 0.25 to 3 uM after 6 hrs by qPCR method; format: cell-based
Mus musculus [20] = experiment: Toxicity in scid mouse xenografted with human U2932 cells assessed as survival at 10 mg/kg, ip administered for 5 consecutive days cotreated with NSC-59276 and CPA; format: organism-based; conditions: in vivo; procedure, shortened: as §3

Cc1c2ccncc2c(C)c2c1[nH]c1ccc(OCCN(C)C)cc12.Cl.Cl
Activity (Mus musculus [1]): Non-Toxic
Activity (Homo sapiens [2]): Dose-dependent effect
Activity (U2932 [3]): Active
Activity (Mus musculus [4]): Non-Toxic
Activity (Homo sapiens [5]): Active
Activity (Mus musculus [6]): Non-Toxic
Activity (Mus musculus [7]): Toxic
Activity (Mus musculus [8]): inactive
Activity (Homo sapiens [9]): inactive
Activity (Homo sapiens [10]): Active
Activity (Mus musculus [11]): Active
Activity (Homo sapiens [12]): Dose-dependent effect
Activity (Homo sapiens [13]): 100%
Activity (Homo sapiens [14]): Active
Activity (HT): inactive
Activity (Homo sapiens [15]): 100%
Activity (Homo sapiens [16]): Active
Activity (Homo sapiens [17]): Active
TGI (U2932 [18]): 50%
Activity (Homo sapiens [19]): Active
Activity (Mus musculus [20]): Toxic
